Measured values reported in ChEMBL document CHEMBL5252510, “A Novel Potent Oral Series of VEGFR2 Inhibitors Abrogate Tumor Growth by Inhibiting Angiogenesis” (J Med Chem, 2016).
Active and inactive are the calls of the source. No cut-off for these calls is given here.

How the values were obtained:
[1] = Half-life in OFA rat at 1 mg/kg, iv measured upto 24 hrs by HPLC/UV analysis; format: ADME, organism-based; settings: in vivo
Outline: (§1)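 Catheters were placed in the femoral artery and vein of female OFA rats, followed by 96 h recovery. IV doses went into the femoral vein: 2.5 mg/kg in ethanol/dimethylisosorbide/PEG400/5 % glucose (10/15/35/40), or 1 mg/kg in NMP/PEG200 (30:70). Plasma samples at 5, 15, 30 min and 1, 2, 4, 6, 8, 24 h. Parameters reported over 24 h. n=2–4.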

[2] = Clearance in OFA rat at 1 mg/kg, iv measured upto 24 hrs by HPLC/UV analysis; format: ADME, organism-based; settings: in vivo; outline: as §1
[3] = Dose normalized AUC(0 to infinity) in OFA rat at 3 mg/kg, po measured upto 24 hrs by HPLC/UV analysis; format: ADME, organism-based; settings: in vivo
Outline: (§2)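 Female OFA rats, femoral artery/vein catheterized and recovered 96 h. Oral gavage of a micronized suspension in 0.5 % carboxymethyl cellulose at 25 or 3 mg/kg. Bioavailability taken against femoral-vein iv dosing. Plasma sampled 5 min–24 h (9 time points).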

[4] = Dose normalized Cmax in OFA rat at 3 mg/kg, po measured upto 24 hrs by HPLC/UV analysis; format: ADME, organism-based; settings: in vivo; outline: as §2
[5] = Oral bioavailability in OFA rat at 3 mg/kg measured upto 24 hrs by HPLC/UV analysis; format: ADME, organism-based; settings: in vivo; outline: as §2
[6] = Volume of distribution at steady state in OFA rat at 1 mg/kg, iv measured upto 24 hrs by HPLC/UV analysis; format: ADME, organism-based; settings: in vivo, read-out: Vdss
Outline: (§3)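 Female OFA rats with femoral artery and vein catheters, 96 h recovery. IV into femoral vein: 2.5 mg/kg in ethanol/dimethylisosorbide/PEG400/D5W (10/15/35/40) or 1 mg/kg in NMP/PEG200 (30:70). Plasma sampled at 5, 15, 30 min, 1, 2, 4, 6, 8, 24 h; drug measured by HPLC (UV or MS-MS stated); parameters dose normalized, n=2-4.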

[7] = Half-life in OFA rat at 2.5 mg/kg, iv measured upto 24 hrs by HPLC/UV analysis; format: ADME, organism-based; settings: in vivo; outline: as §1
[8] = Volume of distribution at steady state in OFA rat at 2.5 mg/kg, iv measured upto 24 hrs by HPLC/UV analysis; format: ADME, organism-based; settings: in vivo, read-out: Vdss; outline: as §3
[9] = Half life in OFA rat at 25 mg/kg, po measured upto 24 hrs by HPLC/UV analysis; format: ADME, organism-based; settings: in vivo; outline: as §2
[10] = Tmax in OFA rat at 25 mg/kg, po measured upto 24 hrs by HPLC/UV analysis; format: ADME, organism-based; settings: in vivo; outline: as §2
[11] = Clearance in OFA rat at 2.5 mg/kg, iv measured upto 24 hrs by HPLC/UV analysis; format: ADME, organism-based; settings: in vivo; outline: as §1
[12] = biological target: Tyrosine-protein kinase ABL1 (Homo sapiens) (UniProt P00519); assay: Inhibition of human recombinant GST-fused ABL expressed in baculovirus expression system using poly-Glu-Tyr (4:1) as substrate measured after 10 mins in presence of gamma-[33P]-ATP by scintillation counting analysis
Sequence of Tyrosine-protein kinase ABL1 (Homo sapiens) (P00519 whole entry, the tested form may be a part): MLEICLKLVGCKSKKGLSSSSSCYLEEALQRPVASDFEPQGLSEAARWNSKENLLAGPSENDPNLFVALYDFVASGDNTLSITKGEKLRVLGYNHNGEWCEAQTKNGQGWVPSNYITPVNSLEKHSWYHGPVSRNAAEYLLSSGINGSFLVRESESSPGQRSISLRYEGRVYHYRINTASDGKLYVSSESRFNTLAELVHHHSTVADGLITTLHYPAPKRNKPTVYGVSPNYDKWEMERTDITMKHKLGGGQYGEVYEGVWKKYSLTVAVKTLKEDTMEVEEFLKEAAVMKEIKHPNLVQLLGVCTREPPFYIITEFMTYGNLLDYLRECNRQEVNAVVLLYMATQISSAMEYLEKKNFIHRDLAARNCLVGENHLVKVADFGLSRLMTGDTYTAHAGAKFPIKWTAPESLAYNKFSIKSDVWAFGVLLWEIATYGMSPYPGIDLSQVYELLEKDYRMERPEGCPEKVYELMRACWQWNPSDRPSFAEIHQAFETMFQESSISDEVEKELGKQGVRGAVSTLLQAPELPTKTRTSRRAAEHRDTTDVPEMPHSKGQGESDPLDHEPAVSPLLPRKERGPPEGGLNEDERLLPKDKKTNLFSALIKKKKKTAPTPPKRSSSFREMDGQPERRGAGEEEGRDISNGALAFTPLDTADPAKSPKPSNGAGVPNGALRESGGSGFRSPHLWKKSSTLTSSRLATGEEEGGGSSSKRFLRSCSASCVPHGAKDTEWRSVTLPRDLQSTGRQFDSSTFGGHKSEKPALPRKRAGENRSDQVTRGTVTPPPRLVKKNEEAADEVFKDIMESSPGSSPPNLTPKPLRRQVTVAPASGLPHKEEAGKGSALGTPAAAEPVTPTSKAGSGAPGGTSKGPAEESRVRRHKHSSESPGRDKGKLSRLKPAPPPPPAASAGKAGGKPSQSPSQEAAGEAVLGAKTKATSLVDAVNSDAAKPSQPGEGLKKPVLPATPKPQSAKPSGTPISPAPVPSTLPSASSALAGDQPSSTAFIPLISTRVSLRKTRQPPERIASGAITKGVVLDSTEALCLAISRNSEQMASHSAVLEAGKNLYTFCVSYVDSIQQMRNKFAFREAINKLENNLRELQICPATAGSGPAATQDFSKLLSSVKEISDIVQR
Outline: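 GST-fused kinase domains were expressed in baculovirus and purified on glutathione-Sepharose. 10 min at ambient temperature, stopped with EDTA. Filter binding and scintillation counting. IC50 by linear regression of percent inhibition.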

[13] = Dose normalized Cmax in OFA rat at 25 mg/kg, po measured upto 24 hrs by HPLC/UV analysis; format: ADME, organism-based; settings: in vivo; outline: as §2
[14] = Antitumor activity against rat BN472 cell implanted in Brown-Norway rat assessed as T/C ratio at 3 mg/kg, po qd measured upto 14 days; format: functional; settings: time <= 14 day
Outline: (§4)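 Female Brown-Norway rats (160-180 g) given 3 mm³ BN472 tumor fragments in mammary fat pads; at about 200 mm², randomized into groups of 7-8 and dosed orally with compound or PEG300 vehicle over 14 days; tumor growth followed, T/C computed; significance by 2-way RM-ANOVA.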

BN472 cell [15] = assay: Induction of apoptosis in rat BN472 cell implanted in Brown-Norway rat assessed as effect on caspase 3 level at 3 mg/kg, po qd measured upto 14 days by microscopic analysis; format: functional, organism-based; settings: time <= 14.0 day
Outline: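 BN472 fragments were grown in mammary fat pads of female Brown-Norway rats and dosed orally for 14 days. Hoechst dye was given i.v. 2 min before sacrifice. Excised tumors were cut as 10 micron frozen sections, blocked with 10 % normal goat serum/0.1 % Triton X-100 and stained with rabbit anti-rat caspase 3 (1:10), then a TRITC or FITC secondary. Read by fluorescence microscopy.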

BN472 cell [16] = assay: Antitumor activity against rat BN472 cell implanted in Brown-Norway rat assessed as reduction in cell growth at 3 mg/kg, po qd measured upto 14 days by Ki67 staining based microscopic analysis; format: functional, organism-based; settings: time <= 14.0 day
Outline: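 BN472-bearing Brown-Norway rats dosed orally; Hoechst dye i.v. shortly before sacrifice to mark perfused vessels; tumors cryosectioned at 10 micron, blocked in 10 % goat serum/0.1 % Triton X-100, stained with rabbit anti-Ki67 (1:200) or anti-caspase 3 (1:10) and fluorescent secondary antibodies; fluorescence microscopy.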

Mus musculus [17] = organism: Mus musculus; assay: Antiangiogenic activity in C57BL/6jNpa mouse harbouring mouse B16-BL6 cells assessed as reduction in iAUEC level measured after 3 days by DCE-MRI assay relative to control; format: functional; parameters: scale not given: the % may be the effect or the level left; settings: time 3 day
Outline: (§5)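 C57BL/6JNpa mice bearing B16/BL6 cervical lymph-node metastases, at least 8 per group, anaesthetized and given contrast agent; DCE-MRI Ktrans and iAUEC (permeability) and Vp (plasma volume) measured before and again after daily treatment; change per mouse recorded, mean ± SEM, one-way ANOVA with Holm-Sidak comparisons versus vehicle.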

B16-BL6 [18] = assay: Antitumor activity against mouse B16-BL6 cells implanted in C57BL/6jNpa mouse assessed as primary tumor growth inhibition by measuring T/C ratio at 1 mg/kg, po qd administered every 2 days started on day 7 post implantation measured after 21 days; format: functional; settings: time 7-21 day
Outline: (§6)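 Female C57BL/6JNpa mice, 50000 B16/BL6 cells intradermally in both ear pinnae; primary tumor area (mm²) imaged days 7, 14, 21; randomized day 7 into groups of 5-6, oral dosing in PEG200 or PEG300 vehicle daily (or every 2 days) for 14 days; day 21 cervical lymph nodes weighed, metastasis lysates assayed for TIE-2 by ELISA; T/C ratios.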

[19] = Antitumor activity against rat BN472 cell implanted in Brown-Norway rat assessed as T/C ratio at 1 mg/kg, po qd measured upto 14 days; format: functional; settings: time <= 14 day; outline: as §4
Mus musculus [20] = organism: Mus musculus; assay: Antiangiogenic activity in C57BL/6jNpa mouse harbouring mouse B16-BL6 cells assessed as reduction in K-trans level measured after 3 days by DCE-MRI assay relative to control; format: functional; parameters: scale not given: the % may be the effect or the level left; settings: time 3 day; outline: as §5
B16-BL6 [21] = assay: Antitumor activity against mouse B16-BL6 cells implanted in C57BL/6jNpa mouse assessed as metastatic tumor growth inhibition at 3 mg/kg, po qd administered once every 2 days started on day 7 post implantation measured after 21 days relative to control; format: functional, organism-based; settings: time 7-21 day; outline: as §6
[22] = Antitumor activity against rat BN472 cell implanted in Brown-Norway rat assessed as T/C ratio at 1 mg/kg, po administered once every 2 days measured upto 14 days; format: functional; settings: time <= 14 day; outline: as §4
Mus musculus [23] = organism: Mus musculus; assay: Antiangiogenic activity in C57BL/6jNpa mouse harbouring mouse B16-BL6 cells assessed as reduction in iAUEC level by measuring T/C ratio measured after 3 days by DCE-MRI assay; format: functional; settings: time 3 day; outline: as §5

Structure (SMILES): O=C(Nc1cccc(C(F)(F)F)c1)c1cccc2cc(Oc3cc(CO)ncn3)ccc12 [BFH-772]
- half-life [1]: 2.5 h
- clearance [2]: 3 mL/min/kg
- AUC/dose [3]: 13.2 µmol·h/L
- Cmax/dose [4]: 1570 nM
- bioavailability [5]: 46%
- Vd [6]: 0.63 L/kg

Structure (SMILES): Nc1nccc(Oc2ccc3c(C(=O)Nc4cccc(C(F)(F)F)c4)cccc3c2)n1
- half-life [7]: 2 h
- Vd [8]: 1.3 L/kg
- half-life [9]: 2 h
- Tmax [10]: 2 h
- clearance [11]: 11 mL/min/kg
- inhibition [12]: Active
- Cmax/dose [13]: 280 nM

Structure (SMILES): Nc1nccc(Oc2ccc3c(C(=O)Nc4ccc(F)c(C(F)(F)F)c4)cccc3c2)n1
- T/C [14]: 0.056
- Activity (BN472 cell [15]): Active
- Activity (BN472 cell [16]): Active
- Activity (Mus musculus [17]): 65%
- T/C (B16-BL6 [18]): 0.6
- T/C [19]: 0.028
- Activity (Mus musculus [20]): 61%
- Activity (B16-BL6 [21]): Active
- T/C [22]: 0.176
- T/C (Mus musculus [23]): 0.34
